According to paper PMC4459094 (FEBS Open Bio, 2015):

Tests used:
hMIP = details: continuous activity assay with fluorogenic substrate Abz-GFSPFRQ-EDDnp; cited from earlier work
[1] = target: T1, recombinant human mitochondrial intermediate peptidase (hMIP) (Homo sapiens, UniProt Q99797); assay: Hydrolysis of FRET peptides by hMIP in solution; assay type: biochemical; details: analogue without the P8 and P5 versus Abz-FRSGQPLQNKVQLQ-EDDnp
T1 sequence (Q99797 36-713): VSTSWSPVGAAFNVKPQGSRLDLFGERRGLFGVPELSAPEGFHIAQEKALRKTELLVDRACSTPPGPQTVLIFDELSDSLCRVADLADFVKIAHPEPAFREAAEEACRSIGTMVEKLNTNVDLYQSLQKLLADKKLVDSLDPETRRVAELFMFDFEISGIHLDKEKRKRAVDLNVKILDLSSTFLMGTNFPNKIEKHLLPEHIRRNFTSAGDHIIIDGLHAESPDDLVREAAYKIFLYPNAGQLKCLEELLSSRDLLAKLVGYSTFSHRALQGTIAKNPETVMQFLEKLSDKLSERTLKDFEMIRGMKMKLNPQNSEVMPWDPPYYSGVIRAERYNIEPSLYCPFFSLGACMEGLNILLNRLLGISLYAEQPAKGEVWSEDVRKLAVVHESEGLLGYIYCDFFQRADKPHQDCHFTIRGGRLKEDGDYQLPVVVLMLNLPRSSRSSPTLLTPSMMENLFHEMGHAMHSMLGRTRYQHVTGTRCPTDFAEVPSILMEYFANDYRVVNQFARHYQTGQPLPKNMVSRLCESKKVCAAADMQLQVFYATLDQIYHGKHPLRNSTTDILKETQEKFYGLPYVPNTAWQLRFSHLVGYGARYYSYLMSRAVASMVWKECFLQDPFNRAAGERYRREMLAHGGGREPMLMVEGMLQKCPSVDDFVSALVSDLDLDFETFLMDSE
How it was run: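 Recombinant human MIP with an N-terminal His6 tag replacing the mitochondrial signal sequence, expressed in E. coli BL21(DE3)pLysS and purified by Ni-affinity then anion-exchange chromatography. Abz/EDDnp FRET peptide hydrolysis was followed fluorometrically (ex 320, em 420 nm). Rates were converted to moles per second using standard peptide fluorescence before and after total hydrolysis, with under 10% substrate consumed. kcat, KM and kcat/KM are given as means ± SD.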

| Compound | inhibition of hMIP (hMIP) | fold lower specificity constant than Abz-FRSGQPLQNKVQLQ-EDDnp [1] [fold] |
| --- | --- | --- |
| O=C(O)CNC(=O)C(CS)Cc1ccccc1 (stereo not drawn) [thiorphan] | small level of inhibition |  |
| Abz-QPLQNKVQ-EDDnp [Abz-QPLQ↓NKVQ-EDDnp] |  | 7 |
| C[C@H](CS)C(=O)N1CCC[C@H]1C(=O)O [captopril] | small level of inhibition |  |
